Measurements taken from ChEMBL document CHEMBL5154888 (Eur J Med Chem, 2022).
Activity calls are given as the source filed them. The rule behind the calls is not given here.

Tests used:
Glutamate NMDA receptor = experiment: Inhibition of NMDA receptor in NMDA-stimulated rat cerebellar granule neurons assessed as measuring intracellular calcium concentration in presence of glycine by Fura2-AM dye based fluorescence assay; format: cell-based; conditions: cerebellar granule neurone
[1] = biological target: T1, Glutamate NMDA receptor; Grin1/Grin2a (Rattus norvegicus) (UniProt P35439+Q00959); experiment: Inhibition of eGFP-tagged rat GluN1/GluN2A transfected in human tsA201 cells assessed as blockade of glycine/NMDA-induced current at 10 uM treated for 40 secs measured at -60 mV holding potential after returning from +60 mV application for 5 secs by whole-cell patch-clamp method relative to control; format: cell-based; conditions: time 45.0 sec
[2] = biological target: T1, Glutamate NMDA receptor; Grin1/Grin2a (Rattus norvegicus); experiment: Inhibition of eGFP-tagged rat GluN1/GluN2A transfected in human tsA201 cells assessed as blockade of glycine/NMDA-induced current at 10 uM treated for 40 secs measured at +60 mV holding potential applied for 5 secs by whole-cell patch-clamp method relative to control; format: cell-based; conditions: time 45.0 sec
Procedure, shortened: (§1)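 tsA201 cells transfected with rat GluN1, rat GluN2A and eGFP (0.5:1:1); dl-APV 200 μM added at transfection. Whole-cell recording at rt, held at −60 mV. Agonist is 100 μM NMDA + 10 μM glycine; blocker at 10 μM applied by piezo until steady state. A 5 s jump to +60 mV is made during block and again after blocker washout. Block is computed from steady-state current ratios, and recovery as current after removal over current before application.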

[3] = biological target: T1, Glutamate NMDA receptor; Grin1/Grin2a (Rattus norvegicus); experiment: Inhibition of eGFP-tagged rat GluN1/GluN2A transfected in human tsA201 cells assessed as weighted time constant for blockade of glycine/NMDA-induced current at 10 uM at 1 sec by whole-cell patch-clamp method; format: cell-based
[4] = biological target: T1, Glutamate NMDA receptor; Grin1/Grin2a (Rattus norvegicus); experiment: (§2) Inhibition of eGFP-tagged rat GluN1/GluN2A transfected in human tsA201 cells assessed as recovery of glycine/NMDA-induced current at 10 uM treated for 40 secs followed by application of +60 mV holding potential for 5 secs measured after 40 secs of compound removal by whole-cell patch-clamp method relative to control; format: cell-based; conditions: time 85.0 sec; procedure, shortened: as §1
[5] = biological target: T1, Glutamate NMDA receptor; Grin1/Grin2a (Rattus norvegicus); experiment: as §2, with “assessed as weighted time constant for recovery of” for “assessed as recovery of”, “patch-clamp method” for “patch-clamp method relative to control”; format: cell-based; conditions: time 85.0 sec
Caenorhabditis elegans [6] = experiment: Effect on locomotory activity in transgenic Caenorhabditis elegans CL2006 model of paralysis assessed as reduction in defective locomotion by measuring motor index at 0.1 to 10 uM by motor behaviour assay; format: functional, organism-based; conditions: dose 0.1-10 µM
Procedure, shortened: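 C. elegans CL2006 (constitutive human Aβ1–42), synchronised by hypochlorite and hatched as L1. Compounds in DMSO diluted into water, 1% DMSO final; tested at 0.1–10 μM. Treatment in liquid culture, 25–30 L1 worms per well with inactivated OP50, 4 days at 20 °C. Defective locomotion scored as motor index; N2 is the reference strain.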

Caenorhabditis elegans [7] = experiment: Neuroprotective activity against transgenic Caenorhabditis elegans CL2355 assessed as A-beta aggregration-induced reversal of disrupted chemotaxis behaviour by measuring chemotaxis index at […] treated for 72 hrs followed by compound washout and odorant addition for 1 hr; format: functional, organism-based; conditions: dose 1.5 µM
Mus musculus [8] = experiment: Recovery of cognitive function in 5XFAD transgenic AD mouse model assessed as long term memory by measuring increase in discrimination index at 5 mg/kg/day, po for 4 weeks measured after 5 days of habituation by novel object recognition test; format: functional, organism-based; conditions: time 33.0 day
Procedure, shortened: (§3)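 5XFAD mice, 6 months old, treated at 5 mg/kg/day for 4 weeks; n = 8–11 per group, with WT controls. Novel object recognition test: discrimination index from exploration time of novel versus familiar object, tested at 2 h (short-term) and 24 h (long-term).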

Mus musculus [9] = experiment: Recovery of cognitive function in 5XFAD transgenic AD mouse model assessed as short term memory by measuring increased discrimination index at 5 mg/kg/day, po for 4 weeks measured after 4 days of habituation by novel object recognition test; format: functional, organism-based; conditions: time 32.0 day; procedure, shortened: as §3
Mus musculus [10] = experiment: Upregulation of phosphorylated-Fyn levels in hippocampus of 5XFAD transgenic AD mouse model at 5 mg/kg, po by Western blot analysis; format: functional, organism-based
Procedure, shortened: (§4)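 5XFAD mice treated at 5 mg/kg/day for 4 weeks, n = 3–4 per group. Western blot quantifies GluN2A, PSD95, calbindin, p-Fyn/Fyn, p-GluN2B(Tyr1472)/GluN2B, and nuclear versus cytosolic p-CREB ratio. Values normalised to WT as 100%.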

Mus musculus [11] = experiment: Upregulation of phosphorylated-GluN2B levels at Tyr1472 residue in hippocampus of 5XFAD transgenic AD mouse model at 5 mg/kg, po by Western blot analysis; format: functional, organism-based; procedure, shortened: as §4
Mus musculus [12] = experiment: Upregulation of calbindin D-28K levels in hippocampus of 5XFAD transgenic AD mouse model at 5 mg/kg, po by Western blot analysis; format: functional, organism-based; procedure, shortened: as §4
Mus musculus [13] = experiment: Upregulation of PSD in hippocampus of 5XFAD transgenic AD mouse model at 5 mg/kg, po by Western blot analysis; format: functional, organism-based; procedure, shortened: as §4
[14] = biological target: Glutamate NMDA receptor; Grin1/Grin2a (Rattus norvegicus, UniProt P35439+Q00959); experiment: Inhibition of eGFP-tagged rat GluN1-1a/GluN2A transfected in human tsA201 cells assessed as inhibition glutamate-induced current measured at -65 mV holding potential applied for 10 secs by whole-cell patch-clamp method; format: cell-based
in vitro = conditions: PAMPA

For CC(=O)c1ccc2c(c1)C1CC3(C)CC2CC(N)(C1)C3 (centres undefined), which IC50 (Glutamate NMDA receptor) is on record?
The IC50 was 323 µM.

For COc1cc2c(cc1OC)C1CC3(C)CC2CC(N)(C1)C3, which IC50 (Glutamate NMDA receptor) is on record?
The IC50 was 517 µM.

Which results are given for CC12CC3CC(C)(C1)CC(N)(C3)C2?
inhibition [1]: 86.2%; inhibition [2]: -3.9%; inhibition [3]: Active; inhibition [4]: 93.6%; TIME [5]: 0.00178 h; Activity (Caenorhabditis elegans [6]): Active; Activity (Caenorhabditis elegans [7]): Active; Activity (Mus musculus [8]): Active; Activity (Mus musculus [9]): Active; Activity (Mus musculus [10]): Active; Activity (Mus musculus [11]): Active; Activity (Mus musculus [12]): Active; Activity (Mus musculus [13]): Active

Which IC50 [14] does the source give for CNC1(c2ccccc2Cl)CCCCC1=O (centres undefined) [KETAMINE] here?
Its IC50 is 1 µM.

Which IC50 (Glutamate NMDA receptor) does the source give for CN(C)C12CC3CC(C)(CC(C1)c1cc([N+](=O)[O-])ccc13)C2 (centres undefined) here?
The IC50 was 309 µM.

With CCn1cc(C(=O)O)c(=O)c2cc(F)c(N3CCNC(C)C3)c(F)c21 (centres undefined) [LOMEFLOXACIN] as the compound, how does the Papp (in vitro) read?
Its Papp is 0.86 ×10⁻⁶ cm/s.

For CC12CC3CC(N)(CC(C1)c1cc([N+](=O)[O-])ccc13)C2 (centres undefined), which IC50 (Glutamate NMDA receptor) is on record?
The IC50 was 164 µM.
